Laboratory results taken from ChEMBL document CHEMBL4041521, “3-Aroylindoles display antitumor activity in vitro and in vivo: Effects of N1-substituents on biological activity” (Eur J Med Chem, 2017).

Legend:
[1] = species: Homo sapiens; assay: Inhibition of HDAC in human PC3 cells assessed as increase in alpha-tubulin acetylation by Western blot analysis; type: cell-based
Outline: (§1)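 PC3 prostate cancer cells treated, then lysed in 20 mM Tris-HCl pH 7.5 with 150 mM NaCl, EDTA/EGTA, phosphatase and protease inhibitors, 0.1% Triton X-100. Lysates spun 13,000 rpm for 30 min, then immunoblotted for acetylated α-tubulin and acetylated histone H3.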

[2] = system: RPMI-8226; assay: Antitumor activity against human RPMI8226 cells xenografted in ip dosed athymic nude mouse assessed as tumor growth inhibition administered once daily measured twice per week; type: functional, organism-based
Outline: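 Male athymic nude mice (5–6 wk) implanted s.c. with 1 × 10⁷ RPMI-8226 myeloma cells; randomized by tumor size at ~150–350 mm³. Daily i.p. injection, vehicle 5% DMSO + 5% Cremophor in D5W. Tumor volume by calipers twice weekly as (length × width²)/2; %TGI derived from treated vs control volume ratios at time t and time 0.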

[3] = system: Mus musculus; assay: Toxicity in human PC3 cells xenografted in athymic nude mouse assessed as body weight loss at 100 to 200 mg/kg, po qd administered daily measured daily during first week followed by twice per week; type: organism-based; conditions: in vivo
Outline: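 PC3 xenograft nude mice (male, 5–6 wk) given daily oral drug in 5% DMSO + 5% Cremophor in D5W. Body weight recorded daily in week one, then twice weekly, compared with vehicle group.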

[4] = species: Homo sapiens; assay: Inhibition of HDAC in human PC3 cells assessed as increase in histone-H3 acetylation by Western blot analysis; type: cell-based; outline: as §1
[5] = species: Sus scrofa; assay: Inhibition of purified porcine tubulin polymerization measured every 1 min for 30 mins
[6] = molecular target: T1, Histone deacetylase 7 (Homo sapiens, UniProt Q8WUI4); assay: Inhibition of recombinant human HDAC7 using fluorogenic substrate by fluorescence assay
T1 sequence (Q8WUI4 whole entry): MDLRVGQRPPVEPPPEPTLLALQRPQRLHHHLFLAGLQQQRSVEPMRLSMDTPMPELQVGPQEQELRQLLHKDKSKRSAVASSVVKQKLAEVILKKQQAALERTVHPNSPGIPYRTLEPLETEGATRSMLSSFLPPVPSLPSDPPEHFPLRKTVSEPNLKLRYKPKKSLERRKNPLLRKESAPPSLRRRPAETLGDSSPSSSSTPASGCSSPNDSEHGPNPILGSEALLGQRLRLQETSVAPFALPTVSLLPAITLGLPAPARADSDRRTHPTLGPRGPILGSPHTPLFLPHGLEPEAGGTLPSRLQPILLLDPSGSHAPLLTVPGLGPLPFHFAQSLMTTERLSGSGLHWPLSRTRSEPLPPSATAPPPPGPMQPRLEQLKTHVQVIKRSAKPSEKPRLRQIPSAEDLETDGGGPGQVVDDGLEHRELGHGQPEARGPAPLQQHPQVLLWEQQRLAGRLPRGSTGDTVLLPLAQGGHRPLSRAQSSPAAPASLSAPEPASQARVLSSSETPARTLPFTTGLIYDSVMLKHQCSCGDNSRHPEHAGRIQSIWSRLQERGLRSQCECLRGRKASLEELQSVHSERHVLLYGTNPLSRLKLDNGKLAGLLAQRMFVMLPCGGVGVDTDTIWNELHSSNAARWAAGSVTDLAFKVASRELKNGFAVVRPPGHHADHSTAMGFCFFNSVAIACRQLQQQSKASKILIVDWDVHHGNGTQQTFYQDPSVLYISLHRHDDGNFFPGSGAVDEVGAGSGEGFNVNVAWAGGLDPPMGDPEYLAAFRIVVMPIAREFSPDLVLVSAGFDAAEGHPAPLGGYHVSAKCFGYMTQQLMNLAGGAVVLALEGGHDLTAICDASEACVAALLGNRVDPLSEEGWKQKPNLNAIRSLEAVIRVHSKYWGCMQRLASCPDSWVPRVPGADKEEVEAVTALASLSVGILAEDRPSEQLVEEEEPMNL

Row | Structure (SMILES) | alpha-tubulin acetylation increase [1] | TGI [2] | Activity [3] | inhibition [4] | inhibition [5] | IC50 [6]
1 | COc1ccc2c(C(=O)c3cc(OC)c(OC)c(OC)c3)cn(Cc3ccc(C(=O)NO)cc3)c2c1 | Dose-dependent effect | Dose-dependent effect | Non-Toxic | Dose-dependent effect | Dose-dependent effect | –
2 | COc1ccc2c(C(=O)c3cc(OC)c(OC)c(OC)c3)cn(S(=O)(=O)c3cccc(/C=C/C(=O)NO)c3)c2c1 | – | – | – | – | – | Not Active
